Measured values published in the EternaBench riboswitch data.

Test system: MS2 coat protein
Assay: apparent Kd, MS2 coat protein; higher = weaker binding; RNA-MaP array; FMN 200 µM where present
How it was run: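 SNAP-549-labelled MS2 coat protein, doubled from 0.7 or 1.5 nM to 3 µM, was titrated over designs transcribed by stalled E. coli RNA polymerase on Illumina sequencing-chip clusters. Titrations were run without and then with constant ligand in 100 mM Tris-HCl pH 7.5, 80 mM KCl, 4 mM MgCl2, BSA, DTT, yeast tRNA and Tween-20. The apparent Kd is the median of filtered per-cluster fits to green signal normalised to red-channel RNA signal and control-cluster median Fmax.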

[1] = designed as: ON switch for flavin mononucleotide, no ligand
[2] = ligand present: flavin mononucleotide, designed as: ON switch for flavin mononucleotide
[3] = designed as: OFF switch for flavin mononucleotide, no ligand
[4] = ligand present: flavin mononucleotide, designed as: OFF switch for flavin mononucleotide

Row | Sequence | apparent Kd [1] [nM] | apparent Kd [2] [nM] | apparent Kd [3] [nM] | apparent Kd [4] [nM]
1 | CGCGAACAUGAGGAUCACCCAUGUGGGUGGAACGUAGGAUAUACGCAGGUCUUUAAAACGGUAGAAGGACGUUCGC | 452 | 159 |  | 
2 | GUGCAUUCGUAGAAGGGUGACAUGAGGAUCACCCAUGUGCGCUGGGCUCAGGAUGCCUCAGCGCCACAGGAUAUACGAAGCACC | 97.6 | 35.1 |  | 
3 | GCACUGGAUGUAGGAUAUCAGGACGAUAAGUCCUGAGAAGGACAUGAGGAUCACCCAUGUGAUUACACCAGUGCAAAUAAUAUA |  |  | 5.78 | 7.06
4 | AAUGGGUGUGUGAGGAUAUACGAUGGCAGUUGCCAGUAGAAGGUACAUGAGGAUCACCCAUGUGUCCAAAAGUG |  |  | 13.2 | 16
5 | UAGAUGGGAGGAUAUGCGUAGAUGCGGAUUCGUGUGGUGCUACAUGAGGAUCACCCAUGUAGAAGGCCCGUCUU |  |  | 14.4 | 22
6 | CUUUUGUGAGGAUAUUCGUAGUAAAUAAAUAAAAUUAUUACGGAGAAGGCACAUGAGGAUCACCCAUGUUCCUU |  |  | 17.1 | 50.3
7 | AUACAUGAGGAUCACCCAUGUAAUUAAUUAACUUGUAAGAUCAAGGAUAUCAGCUCGAUUAGAGCUGAGAAGGUGAUCACAUGU | 260 | 253 |  | 
8 | AAUAAACUCACAGGAUAUAGCAGAGGUCGCGUAAACUUACAGGCGACGAUGCUAGAAGGGUGACCACAUGAGGAUCACCCAUGU | 871 | 118 |  | 
9 | AAGUCUGGAUGAGGAUAUCAGCUGUAACUGACGUCGACAUGAGGAUCACCCAUGUUGCUAUAGGGUGAGAAGGCAUUUGGGCAA | 106 | 28.6 |  | 
10 | CGUGAGUCAGGAUAUUAGUAGUGUGUGGAUACAUAUAUUGCUGAGAAGGGACAUGAGGAUCACCCAUGUAUACG |  |  | 32 | 37.1
11 | GAAUAAUUGAUCCAAUUUAUCUACAUGAGGAUCACCCAUGUGCAGGAUAUCGUAAUAUUUAAUUACGAGAAGGGCAAGAACGGU |  |  | 281 | 425
12 | UGCUGACAAGGAUAUACUCGGGAUGCUAGUCGCGCAGUUGCACAUGAGGAUCACCCAUGUAGAAGGUGUCAGUA |  |  | 169 | 210
13 | GAUCAAAACACUCCUUACACUACAUGAGGAUCACCCAUGUAGCAGGAUAUCGUUGCUCCUCGCUGCGAGAAGGGCUACGGGCGG |  |  | 8.02 | 13.8
14 | UUUAGUUCAGGAUAUGUAGAUUUUAACAUGAGGAUCACCCAUGUAGAUCCUGAUCCUGCUACAGAAGGGAAUAUUU |  |  | 23.1 | 25.1
15 | GGAUAGGACAGAGGAUAUACGGAUAGGAUCUACUAUCUUCCUUAAAUAACAUGAGGAUCACCCAUGUAGAAGGCUGUCCUAUCG |  |  | 18.6 | 67.9
16 | UAUAUAUAGUAAGGAUAUGUAACUAUUUUAUAAACAGAAGGUACUGACAUGAGGAUCACCCAUGUUUUAGUGUGGGCAUGUAGA |  |  | 86.7 | 136
17 | CACGGAUAGUAGAAGGGUGACAUGAGGAUCACCCAUGUACUUAUUUAUUUAUUACUAUUUGAUACACAGGAUAUACUAUCCGUG | 956 | 279 |  | 
18 | AAUAUAAGAGCUGGUAACUCAAGAACAUGAGGAUCACCCAUGUAGGAUAUCAGCACGAUAAGUGCUGAGAAGGACAUCCAGCUC |  |  | 15.3 | 19
19 | GGAUAGGACAGAGGAUAUACGUGCUAGGGAUACUAGCAAAAUUUCCUCACAUGAGGAUCACCCAUGUAGAAGGCUGUCCUAUCG |  |  | 16.1 | 416
20 | CAUUGGUAAGGAUAUGCACCGAUCUCCGAAAGGAGAUCGGUGCAGAAGGUACAUGAGGAUCACCCAUGUUGAUG |  |  | 27.1 | 63.9
21 | GUCCCACAUGAGGAUCACCCAUGUGAGGAUAUGGAUUCGCUGGCCGUAGCCAGUGGAUCCAGAAGGCGCGUGAU |  |  | 73.5 | 77.2
22 | GUGGUACAUGAGGAUCACCCAUGUUAGGAUAUCGCGUGAGGUUUUACUUCCGCGCGCGCGAGAAGGGACGUCUU |  |  | 26.8 | 22.8
23 | GUUUAGUGAGGAUAUGUGGCUUCGAUCGUGAGAUCGAGGCUACAGAAGGCACAUGAGGAUCACCCAUGUUCCUU |  |  | 14.4 | 51.6
24 | UAUAUAUAGUAAGGAUAUGUAUUAAAUUUAUAAACAGAAGGUACUGACAUGAGGAUCACCCAUGUUUUAGUGUGGGCAUGUAGA |  |  | 99.6 | 148

Row | Sequence | apparent Kd [1] [nM] | apparent Kd [2] [nM] | apparent Kd [3] [nM] | apparent Kd [4] [nM]
25 | AGUUUACAUGAGGAUCACCCAUGUGAGGAUAUGGAAUCGCUGGCCGUAGCCAGUGGUUCCAGAAGGCGCGUGAU |  |  | 99 | 187
26 | AAAAAACAUGAGGAUCACCCAUGUGAGGAUAUCUGAAAAAAAAAAAAAAAAAAGAAAAAGAGAAGGCGCAAAGA |  |  | 124 | 65.2
27 | GGGUGGCGUAGAGGAUAUAUGGUACAUGAGGAUCACCCAUGUACAUAUGAUGUUCAUGUUUAUGUAUAGAAGGCUACGUCGCUA | 10.1 | 9.76 |  | 
28 | GGACCGUCCAGAGUUGGCGGUCGGCAGGAUAUGACAUGAGGAUCACCCAUGUGAACUCCAUUGGGUCAGAAGGGCCACGACGAU |  |  | 25.2 | 94.7
29 | CUAUAUAAUACCUCAUGUACAUGAGGAUCACCCAUGUUAACUUAGGAUAUAUUUAUAUUAAUAGAGUAGAAGGAAGUACUAUUG |  |  | 27.4 | 21.2
30 | ACAUGAGGAUCACCCAUGUUAUCCGGGACUUCAAUUGUUUCUAGAAGGCUGUCUGCUUGUUAGUCAGAGGAUAUAGAAUCAAAU |  |  | 11.4 | 11
31 | AAGUCACAUGAGGAUCACCCAUGUCGUAAACGAUGAGGAUAUAGGAACGAAAGAAAAAAACUAGAAGGUAUAACAA | 52.2 | 52 |  | 
32 | ACUAAAGAAGGAUAUACUAACGAACCUCAAACAUAGAUAAGACAUGAGGAUCACCCAUGUAGAAGGUCUAGACU |  |  | 44.2 | 37.4
33 | ACAUAAAUUCGAGGAUAUCGGUGAAAUAAUCUACGAGAAGGCGAUAAUGGUUAUAGACUUAUAGACAUGAGGAUCACCCAUGUA | 26.2 | 25.6 |  | 
34 | AUUUAUCUAGGAUAUACAUGAGGAUCACCCAUGUUGAAGCGUAGGUACCUUUCCGAAUGUAGAAGGAGAGCACC |  |  | 19.9 | 22.2
35 | CAAUCUGCAGGAUAUACAUGAGGAUCACCCAUGUAAGGACAAUAAAUAAGAAGAAGAAGUAGAAGGGCAGACAA |  |  | 30.1 | 31.8
36 | UGGUACAAGGGAGGAUAUGGGAAGAUACAUGAGGAUCACCCAUGUUUAAGAAUGCCGAGAGGCAACUAGAAGGCCCUAGUACCU | 506 | 20.4 |  | 
37 | AACGCAGAAAUCGCAAUACAUGAGGAUCACCCAUGUAGAUCACAGGAUAUGGUCUAGUCAGUGGUCCAGAAGGGUGAUCAGAAC | 66.4 | 38.6 |  | 
38 | AGCGGCGCGGGCCACCGCAAAACCAGAAGGACAUGAGGAUCACCCAUGUAACAAAACAGGGCGGUGUAGGAUAUGGCAGACCCG |  |  | 14.7 | 23.8
39 | UUGGACGUCGUAGGAUAUGUAGGAUAUUCCUACAUGAGGAUCACCCAUGUUGACAUGGAAGAAGAACAGAAGGACGAUGUCCAU | 212 | 6.04 |  | 
40 | UUGCUGCGGAAGUUCGGCUCUCGCGAGGAUAUACCUACAGGGCCACAUGAGGAUCACCCAUGUACGUAGAAGGCGCGACAGAAA |  |  | 15.8 | 48
41 | CCGGCUGCUGUGAGGAUAUGCCUGUGGGUCCGCGGGCAGAAGGCACAUGAGGAUCACCCAUGUCCUGCGGUCCC |  |  | 27.1 | 28.3
42 | ACGUAUCAUGUAGGAUAUGACCCAGGAACUUGGUCAGAAGGACAUGAGGAUCACCCAUGUAGAGUAUGUUAGGAUGACGUAUGC |  |  | 114 | 150
43 | GAAGCAUGCAUUAACAUGAGGAUCACCCAUGUGAAAACACGUGAGGAUAUUGAUCUGAAGAAGAUCGAGAAGGCACCGUGCUAA | 14.1 | 9.11 |  | 
44 | UUUUAAUAAAAGAAGGAGCACUACAUGAGGAUCACCCAUGUGUUAGUAGUUAGGAUAUUUAAUAACAUGAGGAUCACCCAUGUA | 194 | 87 |  | 
45 | AGUAAGAUGCAGAAGGUGUCAGCGAGAGCUGCGACAUGAGGAUCACCCAUGUGUCGGUGACGACGCAAGGAUAUGCAUCUUACA | 138 | 56.6 |  | 
46 | CUUCAGUCAGGAUAUGUUAAUCUCGCCACUCCACGAGCCGGACAGAAGGGACAUGAGGAUCACCCAUGUUAGAC |  |  | 30 | 22.4
47 | AGGCACAUCGGAGGAUAUCAUGUAAAUACAUGAGGAUCACCCAUGUCGAUGGAGACAUCGGAGAUUGAGAAGGCCGAUGUACCG | 175 | 8.44 |  | 
48 | GACAUUGGCAAGAAGGCAAACAUGAGGAUCACCCAUGUUCUGUAUGUAUAUUGAGGAUAUUGCCAAUGUAUGUGGAUCACCCAA |  |  | 9.44 | 8.28
